HCV core dimer: blocks dimerization of HCV core protein. inhibition, % at 5 µM. TR-FRET GST/Flag-core106 dimerization, 1536-well. 0.33% of 300,000 active;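 active = inhibition above the mean of all tested compounds plus 3 SD, set per screening campaign, cut at about 45% in these data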
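Assay system: Tagged HCV core106 pair (GST and Flag) | Buffer or medium: KF-containing HEPES buffer, pH 7.45, DTT, CHAPS, BSA | Also added: Eu donor and XL665 acceptor anti-tag antibodies | Dosing: One concentration, 5 µM, in 0.5% DMSO | Timing: 4 h at 22.5 °C | Technique: TR-FRET 671 and 617 nm emission | Repeats: Singlicate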
LEDGF integ inh: blocks HIV-1 LEDGF/p75-dependent DNA integration | TR-FRET IN-LEDGF/p75 DNA integration, Eu/Cy5 | inhibition, % at 3.7 µM | 0.64% of 370,000 active | AID 743269;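 active = inhibition above the screen-wide mean plus 3 SD, cut at about 13% in these data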;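 note: signal is the Cy5 over europium emission ratio at 671 and 618 nm; 0% = plate median of compound wells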
MBD2 inh: MBD2-methylated oligo binding inhibition; inhibition, % at 4.4 µM; AID 686964; Q9UBB5; 0.31% of 370,000 active; TR-FRET, MBD2 binding to methylated oligonucleotide; in the data active = inhibition above about 13%
TDP2 inh: TDP2 (human) inhibition, absorbance primary screen; O95551; recombinant TDP2, T5PNP hydrolysis, p-nitrophenol absorbance 415 nm; inhibition, % at 12.8 µM; 0.34% of 370,000 active; AID 720702;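 active = inhibition above the mean of all tested compounds plus 3 SD, set per campaign, cut at about 25% in these data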;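 note: 0% = DMSO with enzyme and 100% = buffer with substrate but no TDP2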
Target sequence (O95551 whole entry, looked up): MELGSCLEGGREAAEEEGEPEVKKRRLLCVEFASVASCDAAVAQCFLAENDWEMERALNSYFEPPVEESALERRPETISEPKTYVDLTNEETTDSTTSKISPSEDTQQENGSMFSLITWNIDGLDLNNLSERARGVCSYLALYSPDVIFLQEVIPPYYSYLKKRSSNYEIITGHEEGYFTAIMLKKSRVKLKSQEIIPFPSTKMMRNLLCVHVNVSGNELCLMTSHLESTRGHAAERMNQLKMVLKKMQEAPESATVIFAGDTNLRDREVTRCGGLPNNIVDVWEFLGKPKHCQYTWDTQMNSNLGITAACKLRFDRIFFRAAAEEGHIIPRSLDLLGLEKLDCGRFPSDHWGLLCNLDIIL
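System – recombinant human TDP2 · Quantity – TDP2 enzyme at 120 nM final · Doses – single concentration, 12.8 µM nominal, with 1% DMSO · Incubation – 2 h at 37 °C · Measured by – epi absorbance of p-nitrophenol freed from T5PNP by hydrolysis · Read-out – % inhibition relative to enzyme-containing and enzyme-free wells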
UHRF1 binding: human UHRF1 methylated DNA binding inhibitors; Q96T88; UHRF1 binding to methylated oligo, TR-FRET; inhibition, % at 4.4 µM; 0.75% of 370,000 active; in the data active = inhibition above about 21%;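 note: UHRF1 SRA domain binding a hemimethylated CpG hairpin DNA probe; 0% = median of test compound wells and 100% = reference inhibitor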
Starred values were filed as active, the others as inactive; . = no result shown. A selection: hits, their analogues and other compounds. The true share with any hit is near 1.8%.

SMILES | HCV core dimer | LEDGF integ inh | MBD2 inh | TDP2 inh | UHRF1 binding
CC(C)C(NC(=O)C12CC3CC(CC(C3)C1)C2)C(=O)N/N=C/C1=C(N2CCOCC2)C(=C\c2cccc([N+](=O)[O-])c2)/CC1 (configuration not stated) | 0.0 | 2.3 | 4.8 | 1.0 | 1.6
CCN(CC)C(=O)CC[C@@H]1CC[C@]2(CCCN(C(=O)c3cccnc3)C2)O1 | . | 4.0 | 2.6 | 5.6 | -2.2
CC(C)C[C@H](NC(=O)c1cccs1)C(=O)N1CCC[C@H]1C(=O)NCc1ccccc1 | . | -0.4 | 3.0 | -2.1 | 1.9
COc1ccccc1Nc1nc(C)cc(C)c1C(N)=O | -5.6 | 3.1 | 0.7 | 10.2 | 0.0
COc1cc(C=Nn2c(-c3ccc(F)cc3)n[nH]c2=S)ccc1OCc1ccccc1 | . | -1.4 | -0.5 | -0.1 | -0.6
CSC(=NCc1ccc(F)cc1)NS(=O)(=O)c1cccs1 | 5.0 | 1.0 | -2.8 | 10.8 | 41.3*
O=C(N[C@H]1C[C@@H]2O[C@H](CO)CC[C@@H]2O[C@@H]1CCc1ccc(-c2cccnc2)cc1)c1cccc(F)c1 | . | -0.4 | -1.2 | 5.8 | 0.5
Cc1cc(NC(=O)CSc2ccc3nnc(CCNC(=O)c4ccccc4)n3n2)no1 | 6.1 | -4.2 | -2.3 | 5.8 | -0.9
O=C(CSc1nnc(-c2ccccn2)n1-c1ccc(Cl)cc1)Nc1ccc(S(=O)(=O)Nc2nccs2)cc1 | . | 1.1 | 0.2 | -8.8 | 3.4
COc1cc(=O)oc(C=O)c1C | . | -0.5 | 2.1 | -0.7 | -2.8
Cc1sc2nc(COC(=O)c3c(F)cccc3F)[nH]c(=O)c2c1C | 4.7 | -1.1 | 4.2 | -6.0 | 37.9*
CCCCn1nnnc1C1(C)CCC(=O)N1CCCN1CCOCC1 (configuration not stated) | . | -1.9 | 8.5 | 6.0 | 21.6*
O=C(NC1CCCCC1)C(c1ccncc1)N(Cc1ccc2c(c1)OCO2)C(=O)c1cnsn1 (configuration not stated) | -2.1 | 12.0 | 0.4 | -9.8 | 21.2*
COC(=O)c1ccc(NC(=O)C2CCCN2C(=O)OCc2ccccc2)cc1 (configuration not stated) | 4.8 | 3.7 | 5.2 | 2.6 | 23.8*
CC(C)C[C@@H]1NC(=O)[C@H]2C[C@@]3(C)c4ccccc4N[C@H]3N2C1=O | . | -3.2 | 3.9 | 0.8 | 1.6
CC1CCCC(NC(=O)COC(=O)c2ccc(S(=O)(=O)N3CCOCC3)cc2)C1C (configuration not stated) | 0.2 | -1.8 | 12.0 | -2.9 | 21.0*
CCOC(=O)c1sc2nc3c(SCCC(=O)O)cc(C(=O)c4cc(OC)ccc4O)cn3c(=O)c2c1C | . | 1.2 | -10.1 | -2.5 | -3.6
COc1ccc(C(=O)c2[nH]c(N)c(C(=O)c3ccccc3)c2-c2ccc(OC)c(OC)c2)cc1 | . | -3.8 | 4.3 | -0.3 | -0.5
CCC(=O)Nc1c2c(nn1-c1ccc(OC)cc1)CS(=O)C2 (configuration not stated) | 0.2 | -2.2 | 5.9 | 1.0 | 0.5
CC1=C(C(=O)N2CCOCC2)CC(CC(=O)NC2CCCCC2)C(=O)N1Cc1ccccc1 (configuration not stated) | . | 1.3 | 12.7 | 2.9 | 22.2*
CC(CCN1CCC(CN2C(=S)NCC2Cc2ccccc2)CC1)c1ccccc1 (configuration not stated) | . | 2.6 | 11.0 | 2.1 | 21.3*
CC(=O)NC(c1ccco1)c1cc(Cl)c2ccccc2c1O (configuration not stated) | . | -1.1 | 1.3 | 1.2 | 0.3
CCOc1ccc(NC(=O)COC(=O)c2cc(S(=O)(=O)N3CCCC3)ccc2C)cc1 | . | 0.9 | 2.5 | -18.4 | 1.6
O=C(N/N=C/C(Br)=C/c1ccccc1)c1n[nH]c2c1CCC2 | 68.8* | . | . | . | .
O=C(CCSc1ccccc1)Nc1ccccc1Br | -1.1 | 2.4 | 12.5 | -1.8 | 25.5*
SMILES | HCV core dimer | LEDGF integ inh | MBD2 inh | TDP2 inh | UHRF1 binding
Cc1nnc(SCC(=O)NC(=O)NCc2ccco2)n1Cc1ccccc1 | 62.4* | 5.4 | 7.8 | 10.2 | 6.3
COc1cccc(N2C(=O)CC(Nc3ccc(N4CCOCC4)cc3)C2=O)c1 (configuration not stated) | -8.5 | . | . | . | .
Brc1ccc(-c2cnc(-c3cccs3)o2)cc1 | 2.8 | 3.0 | 6.5 | 9.5 | 21.5*
COc1ccc(NC(=O)Cn2c(=O)n(CC3CCCO3)c(=O)c3ccccc32)c(OC)c1 (configuration not stated) | 3.5 | 5.4 | 8.1 | -1.9 | 21.6*
COc1ccc(NC(=O)C2CCCN2C(=O)OCc2ccccc2)cc1 (configuration not stated) | 1.6 | 3.0 | -2.0 | 7.4 | -1.2
CCN(CC)C(=O)Oc1ccc2oc(=O)cc(-c3cc4cccc(OC)c4o3)c2c1 | 12.3 | -1.1 | 4.1 | -11.8 | 21.2*
CCOc1ccc(C(=O)NCC(C)NC(=O)c2ccc(OCC)cc2)cc1 (configuration not stated) | 4.3 | 3.7 | 6.1 | -24.9 | 23.5*
CC(=O)c1ccc(NC(=O)c2ccc3nc(-c4ccco4)c(-c4ccco4)nc3c2)cc1 | 78.1* | . | . | . | .
COC(=O)CSc1nnc(CNC(=O)c2ccc(S(=O)(=O)N(C)C)cc2)n1C | 3.5 | -2.6 | -3.0 | -10.1 | -3.0
COc1ccc(C2C(C(=O)NCCN(C)C)c3cc(OC)c(OC)cc3C(=O)N2C)cc1OC (configuration not stated) | -3.4 | -0.2 | 0.1 | 9.6 | 0.9
CCOc1ccc(-n2c(SCC(=O)Nc3ccc4cn[nH]c4c3)nnc2-c2ccncc2)cc1 | . | 2.5 | -3.9 | -1.1 | 2.3
N#Cc1ccc(S(=O)(=O)N2CCCc3nc(-c4ccccc4)ccc32)cc1 | . | -1.0 | -6.5 | 11.6 | -1.6
C#CCNC(=O)CSCc1nc(-c2ccc(OCC)cc2)oc1C | . | -1.4 | 8.4 | 12.4 | 0.5
C[C@@H]1C[C@H]2[C@@H](Cc3ccccc3)C(=O)N3[C@H](c4ccccc4)[C@H](C)C[C@H]3[C@@H](Cc3ccccc3)C(=O)N2[C@@H]1c1ccccc1 | . | -0.9 | 4.6 | -5.0 | -1.9
CCOC(=O)C1(CCOC)CCN(C(=O)c2ccccc2-c2cccc(C)c2)CC1 | 5.2 | 0.9 | 4.0 | -19.8 | 22.8*
O=C(Nc1cccc(S(=O)(=O)NC2=NCCC2)c1)c1cc(-c2ccco2)nc2ccccc12 | 76.0* | 16.9* | 24.5* | -1.2 | 30.4*
CCC(C)NC(=O)C1CCN(S(=O)(=O)c2ccc3[nH]c(=O)oc3c2)CC1 (configuration not stated) | . | 6.0 | -6.3 | 5.4 | -0.3
Cn1nnnc1SCC(=O)NCc1ccco1 | -1.9 | 1.1 | 1.3 | -16.1 | 7.4
COC(=O)c1ccc2nc(-c3cccc(Cl)c3)c(Cc3ccccc3C(F)(F)F)n2c1 | . | 0.0 | 12.6 | 10.2 | 22.1*
O=C1C(Cl)=C(N2CCN(c3ccccc3[N+](=O)[O-])CC2)C(=O)c2ccccc21 | -1.1 | 12.7 | -29.2 | 61.9* | -9.8
CC1=NN(C(=O)COc2ccccc2)C(O)(c2cccnc2)C1 (configuration not stated) | -0.5 | 2.5 | -0.1 | -16.2 | 21.0*
CC(C)(C)OC(=O)N1CCC[C@@H]1C(=O)N1CCC[C@@H]1C(=O)NCc1ccccc1 | . | 2.2 | 14.8* | 11.2 | 16.1
CCc1ccc(O)c(N=Cc2ccccc2O)c1 | -7.0 | 3.2 | -4.0 | 4.3 | 31.7*
